From the array DNA melting data of Ke et al. (doi:10.1101/2024.01.08.574731)

How the values were obtained:
[1] = folding enthalpy; higher = less favourable; fluorescence melt of hairpins on a sequencing array, two-state fit; conditions: sodium 0.088 M
Procedure, shortened: (§1)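 Cy3 signals were normalised both to pre-quench Cy3 and to control constructs. They came from library hairpins carrying annealed Cy3 and quencher oligos on a sequenced MiSeq flow cell, imaged in 50 mM Na-HEPES pH 8.0, 25 mM NaCl, in 2.5 °C steps up to 60 °C. Bootstrapped two-state fits gave melting temperature and folding enthalpy, and four replicates were combined by inverse variance. Fitted temperatures were then raised by 9.35 °C to match UV melts.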

[2] = melting temperature; fluorescence melt of hairpins on a sequencing array, two-state fit, raised by 9.35 °C to match UV melts; conditions: sodium 0.088 M
Procedure, shortened: as §1

Sequence | folding enthalpy [1] [kcal/mol] | Tm [2] [°C]
GCCCTTGGAAACAAGAGC ((.((((....)))).)) | -21.4 | 37.6
GCCCTTGGAAACAGGGGC ((((.((....)).)))) | -41.4 | 54.4
GCCGAACGAAAGTTAGGC (((.(((....))).))) | -36.2 | 60.9
GCCGAAGGAAACTTCGAC (.(((((....))))).) | -19.8 | 41
GCCGACCGAAAGGTAGGC (((.(((....))).))) | -37.5 | 69.3
GCCGACGAAAGTCCTGGC ((((((....)))..))) | -20.2 | 45.1
GCCGACGAAAGTCTTGGC ((((((....)))..))) | -23.2 | 48.1
GCCGACGCGAAAGCGGGC (((..(((....)))))) | -18.1 | 65.9
GCCGAGACGAAAGTCGGC (((..(((....)))))) | -28.4 | 61.8
GCCGAGCGAAAGCCCAGC ((.(.((....)).).)) | -12.4 | 35.8
GCCGAGCGAAAGCCGGGC (((..((....))..))) | -13.3 | 67.2
GCCGAGCGAAAGCGCTGC ((.(.((....)).).)) | -12.4 | 45.6
GCCGAGCGAAAGCTAAGC ((..(((....)))..)) | -16.3 | 40
GCCGAGCGAAAGCTACGC ((..(((....)))..)) | -12.1 | 45.8
GCCGAGCGAAAGCTCAGC ((.((((....)))).)) | -18.1 | 58
GCCGAGCGAAAGCTCTGC ((.((((....)))).)) | -28.5 | 58.7
GCCGAGCGAAAGCTTCGC ((..(((....)))..)) | -11.3 | 49.2
GCCGAGCGAAAGCTTTGC ((..(((....)))..)) | -12.6 | 39.1
GCCGAGTCGAAAGACGGC (((..(((....)))))) | -21.2 | 56.6

Sequence | folding enthalpy [1] [kcal/mol] | Tm [2] [°C]
GCCGATGGAAACGTTGGC (((.(.(....).).))) | -25.5 | 43
GCCGCAGGAAACTACGGC ((((.((....)).)))) | -32.5 | 50.8
GCCGCATCGAAAGATGGC (((..(((....)))))) | -11.4 | 46.9
GCCGCCACGAAAGTGGGC (((..(((....)))))) | -8.39 | 54.6
GCCGCCGAAAGGCCTGGC ((((((....)))..))) | -16 | 51
GCCGCCGAAAGGCTTGGC ((((((....)))..))) | -21 | 54.5
GCCGCCGGAAACAGCGGC (((((.(....).))))) | -37.4 | 66.4
GCCGCGCGAAAGCCAGGC (((..((....))..))) | -27.8 | 62
GCCGCGCGAAAGCCGGGC (((..((....))..))) | -18.5 | 68.2
GCCGCGCGAAAGCGAAGC ((..(((....)))..)) | -12.9 | 46
GCCGCGCGAAAGCTTGGC (((..((....))..))) | -22.7 | 55.1
GCCGCGGCGAAAGCCGGC (((..(((....)))))) | -7.85 | 68.6
GCCGCTCGAAAGAGAGGC (((.(((....))).))) | -40 | 67.1
GCCGCTGGAAACAGCAGC ((.((((....)))).)) | -20.1 | 50.1
GCCGCTTCGAAAGAAGGC (((..(((....)))))) | -13.2 | 49.7
GCCGGAGGAAACTCCGAC (.(((((....))))).) | -13.1 | 49.9
GCCGGCACGAAAGTGGGC (((..(((....)))))) | -19.2 | 51.8
GCCGGCCCGAAAGGGGGC (((..(((....)))))) | -11.3 | 58.3
